Reference: ChEMBL document CHEMBL4177743, “α-Methylation enhances the potency of isoprenoid triazole bisphosphonates as geranylgeranyl diphosphate synthase inhibitors” (Bioorg Med Chem, 2018)
The source made the active and inactive calls. The rule behind the calls is not given here.

Assays:
[1] = molecular target: T1, Geranylgeranyl pyrophosphate synthase (Homo sapiens) (UniProt O95749); assay: Inhibition of GGDPS in human […] cells assessed as increase in Rap1a level at 1 to 10 uM by Western blot analysis; type: cell-based
T1 sequence (whole entry): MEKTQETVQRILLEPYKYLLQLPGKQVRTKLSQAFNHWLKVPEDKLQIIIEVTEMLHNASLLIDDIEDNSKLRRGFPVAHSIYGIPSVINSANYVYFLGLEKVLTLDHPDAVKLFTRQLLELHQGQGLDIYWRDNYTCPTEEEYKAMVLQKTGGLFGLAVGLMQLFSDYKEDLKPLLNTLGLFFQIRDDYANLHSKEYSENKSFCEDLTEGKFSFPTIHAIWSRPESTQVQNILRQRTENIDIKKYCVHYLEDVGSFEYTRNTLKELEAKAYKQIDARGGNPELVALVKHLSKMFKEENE
Procedure, shortened: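 RPMI-8226 cells were treated for 48 h with varying compound concentrations or lovastatin (10 μM). RIPA lysates containing protease and phosphatase inhibitors were protein-equalized by BCA, then run on SDS-PAGE and transferred to PVDF. Blots were probed with an antibody detecting only unmodified (non-geranylgeranylated) Rap1a, with β-tubulin as loading control, and developed by HRP secondary and ECL.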

[2] = molecular target: T2, Geranylgeranyl pyrophosphate synthase (Homo sapiens, UniProt O95749); assay: Inhibition of recombinant GGDPS (unknown origin) using FPP as substrate pretreated for 10 mins followed by substrate addition measured after 30 mins in presence of [14C]-IPP by liquid scintillation counting method
T2 sequence (O95749 whole entry): T1 sequence (whole entry)
Procedure, shortened: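 Commercial recombinant GGDPS was used, following a previously described protocol. Each compound was run in duplicate at several concentrations across three independent experiments, and IC50 was reported with digeranyl bisphosphate as the positive control in every run.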

[3] = molecular target: T3, Farnesyl pyrophosphate synthase (Homo sapiens, UniProt P14324); assay: Inhibition of recombinant FDPS (unknown origin) using GPP as substrate pretreated for 10 mins followed by substrate addition measured after 30 mins in presence of [14C]-IPP by liquid scintillation counting method
T3 sequence (P14324 whole entry): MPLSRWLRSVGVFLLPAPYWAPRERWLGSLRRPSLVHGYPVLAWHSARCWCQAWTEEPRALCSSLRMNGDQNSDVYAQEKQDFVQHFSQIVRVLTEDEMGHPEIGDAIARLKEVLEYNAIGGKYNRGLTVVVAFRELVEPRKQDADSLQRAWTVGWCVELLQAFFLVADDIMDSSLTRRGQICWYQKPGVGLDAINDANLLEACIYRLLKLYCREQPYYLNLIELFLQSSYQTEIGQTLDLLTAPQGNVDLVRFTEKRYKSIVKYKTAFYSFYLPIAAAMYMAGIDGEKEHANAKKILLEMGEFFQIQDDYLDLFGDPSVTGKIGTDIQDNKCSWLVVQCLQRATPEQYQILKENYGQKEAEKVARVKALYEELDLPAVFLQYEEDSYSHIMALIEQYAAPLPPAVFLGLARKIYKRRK
Procedure, shortened: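 Recombinant FDPS was a gift from an academic laboratory. Each compound was tested in duplicate at multiple concentrations across three independent experiments to obtain IC50, with zoledronic acid as positive control in every run.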

[4] = molecular target: T1, Geranylgeranyl pyrophosphate synthase (Homo sapiens); assay: Inhibition of GGDPS in human […] cells assessed as decrease in Rab GTPase geranylgeranylation by measuring accumulation of intracellular lambda light chain after 48 hrs by ELISA; type: cell-based
Procedure, shortened: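 RPMI-8226 myeloma cells were exposed for 48 h to a range of test concentrations, with lovastatin (10 μM) as positive control. Whole-cell lysates were made in RIPA buffer with protease and phosphatase inhibitors. Intracellular lambda light chain was quantified by human lambda ELISA and normalized to BCA total protein. Data are % of control, mean + SD, n=3; unpaired two-tailed t-test, p < 0.05.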

[5] = organism: Homo sapiens; assay: Selectivity ratio of IC50 for recombinant FDPS (unknown origin) to IC50 for recombinant GGDPS (unknown origin)
Procedure, shortened: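 Ratio of FDPS IC50 to GGDPS IC50. Both enzymes were recombinant: FDPS from an academic source, GGDPS commercial. Each IC50 came from duplicate wells at multiple concentrations in three independent experiments. Positive controls were zoledronic acid for FDPS and digeranyl bisphosphate for GGDPS.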

[6] = molecular target: T1, Geranylgeranyl pyrophosphate synthase (Homo sapiens); settings: 50 to 1000 nM
[7] = molecular target: T1, Geranylgeranyl pyrophosphate synthase (Homo sapiens); settings: 50 to 1000 nM; remark: listed apart in the source

| SMILES | MEC [1] [µM] | IC50 [2] [µM] | IC50 [3] [µM] | MEC [4] [µM] | Ratio IC50 [5] | inhibition [6] | inhibition [7] |
| --- | --- | --- | --- | --- | --- | --- | --- |
| CC(C)=CCCC(C)=CCn1cc(CC(C)(P(=O)(O)O)P(=O)(O)O)nn1 (mixture of isomers) | 0.1 | 1.27 | 62.2 | 0.1 | 49 | – | – |
| CC(C)=CCC/C(C)=C/CCn1cc(CC(C)(P(=O)(O)O)P(=O)(O)O)nn1 [listing 1 of 2 here] | – | – | 43.1 | – | – | – | – |
| CC(C)=CCC/C(C)=C/CCn1cc(CC(C)(P(=O)(O)O)P(=O)(O)O)nn1 (mixture of isomers) [listing 1 of 2 here] | 0.03 | – | – | 0.03 | 241 | – | – |
| CC(C)=CCCC(C)=CCn1cc(CC(P(=O)(O)O)P(=O)(O)O)nn1 (mixture of isomers) | – | – | – | – | – | Active | Active |
| CC(C)=CCC/C(C)=C/CCn1cc(CC(C)(P(=O)(O)O)P(=O)(O)O)nn1 (mixture of isomers) [listing 2 of 2 here] | – | 0.1 | 24.1 | – | – | – | – |
| CC(C)=CCC/C(C)=C/CCn1cc(CC(C)(P(=O)(O)O)P(=O)(O)O)nn1 [listing 2 of 2 here] | 0.02 | – | – | 0.02 | 345 | – | – |
| CC(C)=CCC/C(C)=C\Cn1cc(CC(C)(P(=O)(O)O)P(=O)(O)O)nn1 | 0.1 | 0.92 | > 100 | 0.1 | > 108 | – | – |
| CC(C)=CCC/C(C)=C/Cn1cc(CC(C)(P(=O)(O)O)P(=O)(O)O)nn1 | 5 | 20.5 | 71.4 | 5 | 3.5 | – | – |
| CC(C)=CCC/C(C)=C\CCn1cc(CC(C)(P(=O)(O)O)P(=O)(O)O)nn1 | 0.025 | – | 59.6 | 0.025 | 693 | – | – |
| CCC(Cc1cn(CC=C(C)CCC=C(C)C)nn1)(P(=O)(O)O)P(=O)(O)O | 2.5 | 5.85 | 94.3 | 2.5 | 16 | – | – |
